Published values collected from several papers.
Compare with care: the assays were run in different laboratories.
GHSR: Growth hormone secretagogue receptor type 1 (GHSR, Homo sapiens, UniProt Q92847)
DRD3: D(3) dopamine receptor (DRD3, Homo sapiens, UniProt P35462)
CA12: Carbonic anhydrase 12 (CA12, Homo sapiens, UniProt O43570)
SLC6A3: Sodium-dependent dopamine transporter (SLC6A3, Homo sapiens, UniProt Q01959)
ACE: Angiotensin-converting enzyme (ACE, Homo sapiens, UniProt P12821)

The IC50 of `CC(C)C[C@H](NC(=O)CNC(=O)[C@H](CCCNC(=N)N)NC(=O)[C@H](Cc1c[nH]c2ccccc12)NC(=O)[C@H](Cc1ccccc1)NC(=O)[C@@H]1CCCN1C(=O)CN)C(=O)N[C@@H](CO)C(=O)N[C@@H](CCCNC(=N)N)C(=O)N[C@@H](CCCNC(=N)N)C(=O)N1CCC[C@H]1C(=O)N[C@@H](CC(C)C)C(=O)N[C@@H](CCCNC(=N)N)C(=O)O` is reported as 3.37 µM (GHSR; calcium signal, antagonist, fluorescence).
`Cc1[nH]c(C)c(S(=O)(=O)Nc2ccc(S(=O)(=O)F)c(Cl)c2)c1C(=O)N1CCC(F)(F)C1` gave an IC50 of 0.93 µM (DRD3; β-arrestin recruitment, antagonist).
`CC[C@H](C)[C@H](NC(=O)[C@H](C)NC(=O)[C@H](C)NC(=O)[C@H](CCC(=O)O)NC(=O)[C@H](CCCNC(=N)N)NC(=O)[C@H](CCC(=O)O)NC(=O)[C@H](CC(C)C)NC(=O)[C@H](CCSC)NC(=O)[C@H](CCCNC(=N)N)NC(=O)[C@H](CCCNC(=N)N)NC(=O)[C@H](CC(C)C)NC(=O)[C@H](Cc1c[nH]cn1)NC(=O)[C@H](CCC(=O)O)NC(=O)[C@@H]1CCCN1C(=O)[C@H](CO)NC(=O)[C@H](CC(C)C)NC(=O)[C@H](Cc1ccccc1)NC(=O)[C@H](Cc1ccc(O)cc1)NC(=O)[C@H](CO)NC(=O)CN)C(=O)N1CCC[C@H]1C(=O)N1CCC[C@H]1C(=O)N1CCC[C@H]1C(=O)N1CCC[C@H]1C(=O)N[C@H](C(=O)N1CCC[C@H]1C(=O)N1CCC[C@H]1C(=O)N[C@@H](CC(C)C)C(=O)O)C(C)C` has an IC50 of 1.37 µM (GHSR; calcium signal, antagonist, fluorescence).
`O=C(Nc1cccc(Cl)c1)Nc1ccc2c(c1)C=CCP(=O)(O)O2` has a Ki of > 10 µM (CA12; enzyme activity, inhibitor, stopped-flow).
For `CCCCC1CNC2CCc3ccc(OC)cc3C12` (racemic), the Ki was 5.03 µM (DRD3; ligand displacement, radioligand).
`COC(=O)[C@H]1[C@@H](c2ccc(Cl)c(Cl)c2)C[C@@H]2CC[C@H]1N2CCCOCc1ccc2cc3ccccc3cc2c1` has a Ki of 0.051 µM (SLC6A3; ligand displacement, radioligand; pH 7.4).
`Cc1[nH]c(C)c(S(=O)(=O)Nc2ccc(S(F)(F)(F)(F)F)cc2)c1C(=O)N(C)C` has an IC50 of 1.7 µM (DRD3; β-arrestin recruitment, antagonist).
The Ki of `O=C(Nc1cccc(F)c1)Nc1ccc2c(c1)C=CCP(=O)(O)O2` is reported as > 10 µM (CA12; enzyme activity, inhibitor, stopped-flow).
For `CC(C)C[C@H](NC(=O)[C@@H](NC(=O)[C@@H](NC(=O)[C@@H]1CCCN1C(=O)[C@@H](N)CCC(=O)O)C(C)C)[C@@H](C)O)C(=O)O`, the IC50 was ~432 µM (ACE; enzyme activity, inhibitor).
The Ki of `N#C[Se]Cc1cc(=O)oc2cc(O)ccc12` is reported as 0.0933 µM (CA12; enzyme activity, inhibitor, stopped-flow).
With `O=C(Nc1ccc(Br)cc1)Nc1ccc2c(c1)C=CCP(=O)(O)O2` the Ki was > 10 µM (CA12; enzyme activity, inhibitor, stopped-flow).
`CC(C)C[C@H](NC(=O)[C@H](Cc1ccc(O)cc1)NC(=O)[C@@H](N)C(C)C)C(=O)N[C@@H](CCC(=O)O)C(=O)N[C@@H](CCC(N)=O)C(=O)O` gave an IC50 of 27.9 µM (ACE; enzyme activity, inhibitor, absorbance).
`Cc1[nH]c(C)c(S(=O)(=O)Nc2ccc(S(=O)(=O)F)c(F)c2)c1C(=O)N1CCC(F)(F)C1` has an IC50 of 6.5 µM (DRD3; β-arrestin recruitment, antagonist).
`O=C(Nc1ccccc1)Nc1ccc2c(c1)C=CCP(=O)(O)O2` has a Ki of > 10 µM (CA12; enzyme activity, inhibitor, stopped-flow).
`CC[C@H](C)[C@H](NC(=O)[C@H](Cc1ccccc1)NC(=O)[C@H](CCC(N)=O)NC(=O)[C@H](CCCNC(=N)N)NC(=O)[C@@H](NC(=O)[C@H](C)NC(=O)[C@H](CCCCN)NC(=O)[C@H](CCCNC(=N)N)NC(=O)[C@H](CCC(=O)O)NC(=O)[C@H](CC(C)C)NC(=O)[C@H](CC(C)C)NC(=O)[C@H](CCC(=O)O)NC(=O)[C@H](CO)NC(=O)[C@H](Cc1c[nH]c2ccccc12)NC(=O)[C@H](CC(C)C)NC(=O)[C@H](CO)NC(=O)[C@@H](NC(=O)[C@H](Cc1ccccc1)NC(=O)[C@H](CCC(=O)O)NC(=O)[C@H](CC(C)C)NC(=O)[C@H](CCC(=O)O)NC(=O)CNC(=O)[C@@H]1CCCN1)[C@@H](C)O)C(C)C)C(=O)N[C@@H](CCC(=O)O)C(=O)N[C@@H](CC(=O)O)C(=O)N[C@@H](CC(C)C)C(=O)N[C@@H](CCCCN)C(=O)N[C@@H](CCCCN)C(=O)O` has an IC50 of 0.874 µM (Glucagon-like peptide 1 receptor (GLP1R, Homo sapiens, UniProt P43220); calcium signal, antagonist, fluorescence).
With `O=C(Nc1ccc2c(c1)C=CCP(=O)(O)O2)c1ccc2ccccc2c1` the Ki was 0.0272 µM (CA12; enzyme activity, inhibitor, stopped-flow).
The IC50 of `CCC(CNc1nc(-c2cn3ccnc3cc2C)nc2ccccc12)c1ccccc1` (stereo not drawn) is reported as 9.86 µM (SLC6A3; transporter uptake, inhibitor, radiometric).
`CC[C@H](C)[C@H](NC(=O)[C@H](C)NC(=O)[C@H](C)NC(=O)[C@H](CCC(=O)O)NC(=O)[C@H](CCCNC(=N)N)NC(=O)[C@H](C)NC(=O)[C@H](CC(C)C)NC(=O)[C@H](CC(C)C)NC(=O)[C@H](CCCNC(=N)N)NC(=O)[C@H](CCCNC(=N)N)NC(=O)[C@H](CC(C)C)NC(=O)[C@H](Cc1c[nH]cn1)NC(=O)[C@H](CCC(=O)O)NC(=O)[C@@H]1CCCN1C(=O)[C@H](CO)NC(=O)[C@H](CC(C)C)NC(=O)[C@H](Cc1ccccc1)NC(=O)[C@H](Cc1ccc(O)cc1)NC(=O)[C@H](CO)NC(=O)CN)C(=O)N1CCC[C@H]1C(=O)N1CCC[C@H]1C(=O)N1CCC[C@H]1C(=O)N1CCC[C@H]1C(=O)N[C@H](C(=O)N[C@@H](CC(C)C)C(=O)N1CCC[C@H]1C(=O)N[C@@H](CC(C)C)C(=O)O)C(C)C` gave an IC50 of 1.1 µM (GHSR; calcium signal, antagonist, fluorescence).
With `Cc1ccc(C(=O)Nc2ccc3c(c2)C=CCP(=O)(O)O3)cc1` the Ki was 0.0078 µM (CA12; enzyme activity, inhibitor, stopped-flow).
With `CC(C)C[C@H](NC(=O)[C@@H](NC(=O)[C@@H](NC(=O)[C@@H]1CCCN1C(=O)[C@@H](N)CCC(=O)O)C(C)C)[C@@H](C)O)C(=O)N[C@H](C(=O)O)[C@@H](C)O` the IC50 was ~872 µM (ACE; enzyme activity, inhibitor).
With `CC[C@H](C)[C@H](NC(=O)[C@H](C)NC(=O)[C@H](C)NC(=O)[C@H](CCC(=O)O)NC(=O)[C@H](CCCNC(=N)N)NC(=O)[C@H](C)NC(=O)[C@H](CC(C)C)NC(=O)[C@H](CC(C)C)NC(=O)[C@H](CCCNC(=N)N)NC(=O)[C@H](CCCNC(=N)N)NC(=O)[C@H](C)NC(=O)[C@H](Cc1c[nH]cn1)NC(=O)[C@H](CCC(=O)O)NC(=O)[C@@H]1CCCN1C(=O)[C@H](CO)NC(=O)[C@H](CC(C)C)NC(=O)[C@H](Cc1ccccc1)NC(=O)[C@H](Cc1c[nH]c2ccccc12)NC(=O)[C@H](CO)NC(=O)CN)C(=O)N1CCC[C@H]1C(=O)N1CCC[C@H]1C(=O)N1CCC[C@H]1C(=O)N1CCC[C@H]1C(=O)N[C@H](C(=O)N1CCC[C@H]1C(=O)N1CCC[C@H]1C(=O)N1CCC[C@H]1C(=O)O)C(C)C` the EC50 was 0.19 µM (GHSR; calcium signal, agonist, fluorescence).
